Active and inactive are the calls of the source. The rule behind the calls is not given here.
How the values were obtained:
[1] = tested on: Mammalian orthoreovirus 1; test: Antiviral activity against Reovirus 1 infected in african green monkey Vero cells assessed as reduction of virus-induced cytopathogenicity at 250 uM; type: functional, organism-based
Procedure, shortened: (§1)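 Confluent monolayers (HEL fibroblasts, Vero, or HeLa cells as listed) were infected with 100 CCID50 of virus in the presence of varying compound concentrations. Virus-induced cytopathicity or plaque formation was scored once cytopathicity was complete in untreated infected controls. EC50 was taken as the concentration reducing cytopathogenicity or plaque formation by 50%.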

Sindbis virus = test: Antiviral activity against Sindbis virus infected in african green monkey Vero cells assessed as reduction of virus-induced cytopathogenicity at 250 uM; type: functional, organism-based; procedure, shortened: as §1
[2] = Cytotoxicity against cat CRFK cells assessed as alteration of cell morphology up to 100 uM by microscopic analysis; type: cell-based, Felis catus
Procedure, shortened: (§2)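 Uninfected host-cell cultures were exposed to compound and examined by microscopy. Cytotoxicity was expressed as the minimum cytotoxic concentration (MCC) causing a microscopically detectable alteration of normal cell morphology.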

HeLa = test: Cytotoxicity against human HeLa cells assessed as alteration of cell morphology up to 100 uM by microscopic analysis; type: cell-based; procedure, shortened: as §2
[3] = tested on: Vesicular stomatitis virus; test: Antiviral activity against Vesicular stomatitis virus infected in human HEL cells assessed as reduction of virus-induced cytopathogenicity at 250 uM; type: functional, organism-based
Procedure, shortened: (§3)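 Confluent cell monolayers were infected with 100 CCID50 of virus while exposed to varying compound concentrations. Cytopathicity was scored once it was complete in untreated infected controls. EC50 was taken as the concentration that reduced virus-induced cytopathogenicity by 50%.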

HEL = test: Cytotoxicity against human HEL cells assessed as alteration of cell morphology up to 100 uM by microscopic analysis; type: cell-based; procedure, shortened: as §2
Punta Toro virus = test: Antiviral activity against Punta Toro virus infected in african green monkey Vero cells assessed as reduction of virus-induced cytopathogenicity at 250 uM; type: functional, organism-based; procedure, shortened: as §1
[4] = tested on: Respiratory syncytial virus; test: Antiviral activity against Respiratory syncytial virus long infected in human HeLa cells assessed as reduction of virus-induced cytopathogenicity at 250 uM; type: functional, organism-based; procedure, shortened: as §1
Influenza A virus [5] = test: Antiviral activity against Influenza A virus H3N2 infected in dog MDCK cells assessed as reduction of virus-induced cytopathogenicity at 250 uM; type: functional, organism-based; procedure, shortened: as §3
Human alphaherpesvirus 2 = test: Antiviral activity against Herpes simplex virus 2 G infected in human HEL cells assessed as reduction of virus-induced cytopathogenicity at 250 uM; type: functional, organism-based; settings: strain G; procedure, shortened: as §1
[6] = tested on: Vesicular stomatitis virus; test: Antiviral activity against Vesicular stomatitis virus infected in human HeLa cells assessed as reduction of virus-induced cytopathogenicity at 250 uM; type: functional, organism-based; procedure, shortened: as §3
MDCK = test: Cytotoxicity against dog MDCK cells assessed as alteration of cell morphology up to 100 uM by microscopic analysis; type: cell-based, Canis lupus familiaris; procedure, shortened: as §2
Human alphaherpesvirus 1 [7] = test: Antiviral activity against Herpes simplex virus 1 KOS infected in human HEL cells assessed as reduction of virus-induced cytopathogenicity at 250 uM; type: functional, organism-based; procedure, shortened: as §1
[8] = tested on: Human immunodeficiency virus 1; test: Antiviral activity against Human immunodeficiency virus 1 3B infected in human CEM cells assessed as reduction of virus-induced giant cell formation at 250 uM after 4 to 5 days; type: functional, organism-based; settings: CCRF-CEM
Procedure, shortened: (§4)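 CEM cells at 3 × 10^5 cells/mL were infected with HIV at 100 CCID50 per mL in the presence of compound dilutions. They were held 4–5 days at 37 °C in humidified CO2. Syncytium (giant cell) formation was scored microscopically, and EC50 was taken as the concentration inhibiting giant cell formation by 50%.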

Felid alphaherpesvirus 1 = test: Antiviral activity against Feline herpes virus infected in cat CRFK cells assessed as reduction of virus-induced cytopathogenicity at 250 uM; type: functional, organism-based
Feline coronavirus = test: Antiviral activity against Feline coronavirus infected in cat CRFK cells assessed as reduction of virus-induced cytopathogenicity at 250 uM; type: functional, organism-based
[9] = tested on: Human immunodeficiency virus 2; test: Antiviral activity against Human immunodeficiency virus 2 ROD infected in human CEM cells assessed as reduction of virus-induced giant cell formation at 250 uM after 4 to 5 days; type: functional, organism-based; settings: CCRF-CEM; procedure, shortened: as §4
Coxsackievirus B4 = test: Antiviral activity against Coxsackievirus B4 infected in african green monkey Vero cells assessed as reduction of virus-induced cytopathogenicity at 250 uM; type: functional, organism-based; procedure, shortened: as §1
Human respirovirus 3 = test: Antiviral activity against Parainfluenza virus 3 infected in african green monkey Vero cells assessed as reduction of virus-induced cytopathogenicity at 250 uM; type: functional, organism-based; procedure, shortened: as §1
Vero = test: Cytotoxicity against african green monkey Vero cells assessed as alteration of cell morphology up to 100 uM by microscopic analysis; type: cell-based; settings: chlorocebus sabaeus; procedure, shortened: as §2
Influenza A virus [10] = test: Antiviral activity against Influenza A virus H1N1 infected in dog MDCK cells assessed as reduction of virus-induced cytopathogenicity at 250 uM; type: functional, organism-based; procedure, shortened: as §3
Human alphaherpesvirus 1 [11] = test: Antiviral activity against thymidine kinase-deficient, ACV-resistant Herpes simplex virus 1 KOS infected in human HEL cells assessed as reduction of virus-induced cytopathogenicity at 250 uM; type: functional, organism-based; procedure, shortened: as §3
Influenza B virus = test: Antiviral activity against Influenza B virus infected in dog MDCK cells assessed as reduction of virus-induced cytopathogenicity at 250 uM; type: functional, organism-based; procedure, shortened: as §3

SMILES | inhibition [1] | inhibition (Sindbis virus) | Activity [2] | Activity (HeLa) | inhibition [3] | Activity (HEL) | inhibition (Punta Toro virus) | inhibition [4] | inhibition (Influenza A virus [5]) | inhibition (Human alphaherpesvirus 2) | inhibition [6] | Activity (MDCK) | inhibition (Human alphaherpesvirus 1 [7]) | inhibition [8] | inhibition (Felid alphaherpesvirus 1) | inhibition (Feline coronavirus) | inhibition [9] | inhibition (Coxsackievirus B4) | inhibition (Human respirovirus 3) | Activity (Vero) | also measured
CCOP(=O)(OCC)[C@@H]1C[C@H](C(=O)Nc2ccc(F)cc2F)ON1C (mixture of isomers) | inactive | inactive | Non-toxic | Non-toxic | inactive | Non-toxic | inactive | inactive | inactive | inactive | inactive | Non-toxic | inactive | inactive | inactive | inactive | inactive | inactive | inactive | Non-toxic | inhibition (Influenza A virus [10]): inactive; inhibition (Human alphaherpesvirus 1 [11]): inactive; inhibition (Influenza B virus): inactive
CCOP(=O)(OCC)[C@H]1C[C@H](C(=O)Nc2ccc(F)cc2)ON1C (racemic) | inactive | inactive | Non-toxic | Non-toxic | inactive | Non-toxic | inactive | inactive | inactive | inactive | inactive | Non-toxic | inactive | inactive | inactive | inactive | inactive | inactive | inactive | Non-toxic | inhibition (Influenza A virus [10]): inactive; inhibition (Human alphaherpesvirus 1 [11]): inactive; inhibition (Influenza B virus): inactive
CCOP(=O)(OCC)[C@@H]1C[C@H](C(=O)Nc2cccc(C(C)=O)c2)ON1C (racemic) | inactive | inactive | Non-toxic | Non-toxic | inactive | Non-toxic | inactive | inactive | inactive | inactive | inactive | Non-toxic | inactive | inactive | inactive | inactive | inactive | inactive | inactive | Non-toxic | inhibition (Influenza A virus [10]): inactive; inhibition (Human alphaherpesvirus 1 [11]): inactive; inhibition (Influenza B virus): inactive
CCOP(=O)(OCC)[C@@H]1C[C@H](C(=O)Nc2cccc([N+](=O)[O-])c2)ON1C (mixture of isomers) | inactive | inactive | Non-toxic | Non-toxic | inactive | Non-toxic | inactive | inactive | inactive | inactive | inactive | Non-toxic | inactive | inactive | inactive | inactive | inactive | inactive | inactive | Non-toxic | inhibition (Influenza A virus [10]): inactive; inhibition (Human alphaherpesvirus 1 [11]): inactive; inhibition (Influenza B virus): inactive
CCOP(=O)(OCC)[C@H]1C[C@H](C(=O)Nc2cccc(C(C)=O)c2)ON1C (mixture of isomers) | inactive | inactive | Non-toxic | Non-toxic | inactive | Non-toxic | inactive | inactive | inactive | inactive | inactive | Non-toxic | inactive | inactive | inactive | inactive | inactive | inactive | inactive | Non-toxic | inhibition (Influenza A virus [10]): inactive; inhibition (Human alphaherpesvirus 1 [11]): inactive; inhibition (Influenza B virus): inactive
CCOP(=O)(OCC)[C@@H]1C[C@H](C(=O)Nc2ccc(C)cc2)ON1C (mixture of isomers) | inactive | inactive | Non-toxic | Non-toxic | inactive | Non-toxic | inactive | inactive | inactive | inactive | inactive | Non-toxic | inactive | inactive | inactive | inactive | inactive | inactive | inactive | Non-toxic | inhibition (Influenza A virus [10]): inactive; inhibition (Human alphaherpesvirus 1 [11]): inactive; inhibition (Influenza B virus): inactive
CCOP(=O)(OCC)[C@@H]1C[C@H](C(=O)Nc2ccccc2[N+](=O)[O-])ON1C (mixture of isomers) | inactive | inactive | Non-toxic | Non-toxic | inactive | Non-toxic | inactive | inactive | inactive | inactive | inactive | Non-toxic | inactive | inactive | inactive | inactive | inactive | inactive | inactive | Non-toxic | inhibition (Influenza A virus [10]): inactive; inhibition (Human alphaherpesvirus 1 [11]): inactive; inhibition (Influenza B virus): inactive
CCOP(=O)(OCC)[C@@H]1C[C@H](C(=O)Nc2ccc(F)cc2)ON1C (mixture of isomers) | inactive | inactive | Non-toxic | Non-toxic | inactive | Non-toxic | inactive | inactive | inactive | inactive | inactive | Non-toxic | inactive | inactive | inactive | inactive | inactive | inactive | inactive | Non-toxic | inhibition (Influenza A virus [10]): inactive; inhibition (Human alphaherpesvirus 1 [11]): inactive; inhibition (Influenza B virus): inactive
